The list is not random: actives were taken first. Their share in the collection is about 1.8%.
APJ agonist: activates the human apelin receptor APJ | P35414 | CHO-K1 APJ PathHunter beta-arrestin, luminescence; 0% DMSO wells, 100% apelin | activation, % at 20 µM | actives 0.11% (n = 330,000) | AID 2520;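 active = activation more than six SD over the plate average, tested at 20 µM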
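Test system – PathHunter CHO-K1 APJ (AGTRL-1) beta-arrestin reporter cells · Input – 1000 cells/well · Compound – single test compound dose, 20 µM final, 1% DMSO · Times – compound stimulation 90 min at 25 °C, detection 60 min · Technique – beta-gal luminescence · Read-out basis – APJ–arrestin association signal · Control set – negative DMSO alone, positive Apelin-13 at 10 nM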
CCR6 antagonist: CCR6 (human) receptor antagonism; P51684; CHO-K1 CCR6 PathHunter beta-arrestin, luminescence, CCL20-stimulated; inhibition, % at 20 µM; actives 0.49% (n = 340,000);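 active = compounds whose inhibition of the agonist-driven luminescence signal at 20 µM reaches about 50%, limit read from the data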;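 note: cells stimulated with CCL20 at 14 nM final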
EBI2 block: blocks human EBI2 receptor beta-arrestin signaling. AID 651636. actives 0.81% (n = 360,000). inhibition, % at 5 µM. P32249. EBI2 beta-arrestin recruitment, luminescence, 7a,25-OHC stimulated; in the data active = inhibition above about 38%;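 note: enzyme fragment complementation signal reports receptor beta-arrestin coupling in cells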
APJ antag: antagonists of human APJ apelin receptor; AID 2521; CHO-K1 APJ beta-arrestin complementation, luminescence; inhibition, % at 20 µM; P35414; actives 0.32% (n = 330,000);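 active = inhibition above about 40% at 20 µM, limit read from the data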;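 note: cells challenged with 10 nM apelin-13 agonist together with compound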
Beta2AR agonist: agonists of human beta-2 adrenergic receptor inducing internalization; response, % (test concentration not listed); P07550; AID 504454; Am2.2-beta2AR cells, FAP receptor internalization, flow cytometry; actives 0.43% (n = 340,000);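 active = response above a set limit, near 3 SD of response in nonfluorescent compounds, cut at about 42% in these data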
Target sequence (P07550 whole entry, looked up): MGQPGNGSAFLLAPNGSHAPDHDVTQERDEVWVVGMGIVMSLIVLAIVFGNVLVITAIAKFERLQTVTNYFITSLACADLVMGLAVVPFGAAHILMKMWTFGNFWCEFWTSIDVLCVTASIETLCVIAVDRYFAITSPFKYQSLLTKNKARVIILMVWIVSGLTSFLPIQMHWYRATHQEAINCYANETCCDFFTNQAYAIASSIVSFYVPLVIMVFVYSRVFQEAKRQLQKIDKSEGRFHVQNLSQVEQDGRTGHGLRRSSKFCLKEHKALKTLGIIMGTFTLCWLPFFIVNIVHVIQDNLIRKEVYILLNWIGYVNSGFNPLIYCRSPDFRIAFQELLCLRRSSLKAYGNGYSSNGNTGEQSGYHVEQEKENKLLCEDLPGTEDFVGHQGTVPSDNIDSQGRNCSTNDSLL
CXCR6 block: CXCR6 (human) receptor inhibition; O00574; CHO-K1 PathHunter CXCR6 beta-arrestin, luminescence; inhibition, % at 20 µM; actives 0.36% (n = 360,000); AID 602244; in the data active = inhibition above about 34%, passing the limit was not always enough;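 note: antagonist mode with CXCL16 agonist at 10 nM final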
APJ ag conf: APJ receptor agonism confirmation; shares compounds with APJ agonist; CHO-K1 APJ PathHunter beta-arrestin, luminescence; activation, % at 20 µM; actives 10% (n = 310);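 active = activation above 40%, taking the highest of four retests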
APJ antag confirm: APJ receptor antagonism confirmation. APJ beta-arrestin recruitment, luminescence, antagonist mode. shares compounds with APJ antag. inhibition, % at 20 µM. actives 66% (n = 950); in the data active = inhibition above about 50%
B2AR ag CP1: human beta-2 adrenergic receptor agonism, cherry pick; shares compounds with Beta2AR agonist; Am2.2-beta2AR cells, FAP surface receptor, flow cytometry; stronger effect = lower value; percent response (surface receptor), % at 10 µM; actives 25% (n = 1,100); AID 540358;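 active = surface receptor percent response at or below 58%, roughly 3 SD from nonfluorescent compounds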
B2AR FAP counter: flagged in Am2.2 fluorescence counterscreen for beta-2AR agonists; 1,100 tested, under 10 active; shares compounds with Beta2AR agonist; calls only at 10 µM; Am2.2 cells, FAP fluorogen flow cytometry; stronger effect = lower value; AID 588765;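 active = percent response below a set limit in fluorescence channel 1 and below 50% in channel 8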
Each line names hits and unclear results; the compound was inactive in the other large screens (follow-up assays come after a bar, where shown).

Cc1nn(Cc2ccccc2)c(C)c1NC(=O)CSc1nc2sc3c(c2c(=O)n1C)CCC3	APJ agonist 29 (no result: EBI2 block, Beta2AR agonist, CXCR6 block) | APJ ag conf 40
N/C(Cc1ccc(Cl)c(Cl)c1)=N\OC(=O)c1ccc(Br)o1	APJ agonist 21 | APJ ag conf inactive
c1nc(C2CCCCC2)cc2cc3c(cc12)OCO3	none
CCCCn1c(SCC(=O)NCc2ccco2)nc2ccccc2c1=O	none
CCCN1C(=O)c2cc(C(=O)Nc3ccccc3C)ccc2C1Nc1ccccc1C (configuration not stated)	none
Cc1cc(Cn2nnc3ccccc32)c(O)c(C(C)(C)C)c1	APJ antag 43 | APJ antag confirm inactive
CCOC(=O)c1c(C)[nH]c(C)c1C(=O)Cn1nnc(-c2ccccc2C)n1	APJ antag 46 | APJ antag confirm inactive
O=C(O)COc1ccc2nsnc2c1Cl	none
CO[C@@H]1CN(C)C(=O)c2ccc(NC(=O)C3CCCC3)cc2OC[C@@H](C)N(Cc2ccc(F)cc2)C[C@H]1C	none (no result: APJ agonist, CCR6 antagonist, APJ antag, Beta2AR agonist, CXCR6 block)
Cc1cc(C(=O)CSc2nc3ccccc3[nH]2)c(C)n1CC1CCCO1 (configuration not stated)	APJ agonist 21 | APJ ag conf inactive
CCOC(=O)/C=C/S(=O)(=O)c1ccc(NC(C)=O)cc1	APJ antag 44 | APJ antag confirm 83
CNS(=O)(=O)c1cccc(C(=O)OCC(=O)c2cc3ccccc3o2)c1	CCR6 antagonist 73, APJ antag 81, CXCR6 block 43 | APJ antag confirm 69
CCOC(=O)C1=C2NC(=O)c3ccccc3N2C(=O)C1	CCR6 antagonist 69, APJ antag 53 | APJ antag confirm 134
O=C(N/N=C/c1ccc(O)c([N+](=O)[O-])c1)C1CC1(c1ccccc1)c1ccccc1 (configuration not stated)	APJ antag 41 | APJ antag confirm inactive
O=C(CCS(=O)(=O)c1ccc(F)cc1)Nc1nccs1	none (no result: APJ agonist, CCR6 antagonist, APJ antag, Beta2AR agonist)
O=C(Sc1cccc2cccnc12)c1ccccc1Br	EBI2 block 49, APJ antag 52 (no result: CCR6 antagonist) | APJ antag confirm 85
COc1ccc(/C=C(/CC(=O)Nc2ccccc2)c2nc3ccccc3s2)cc1	none
CC(=O)Nc1ccc(C(=O)OCC(=O)c2ccc(S(=O)(=O)N3CCCCC3)cc2)cc1	none
Cc1ccc(-c2cc3c(nn2)-c2ccccc2C3=O)cc1	EBI2 block 60, APJ antag 43 | APJ antag confirm 147
O=C(C1=C(O)C(=O)N(CCN2CCOCC2)C1c1ccco1)c1cc2ccccc2o1 (configuration not stated)	APJ antag 50 | APJ antag confirm inactive
CCCCCn1nnnc1-c1nc2cc(C)c(C)cc2[nH]c1=O	none (no result: APJ agonist, CCR6 antagonist, APJ antag, Beta2AR agonist)
Cc1ccccc1C(=O)NCCN1CCC(n2c(=O)[nH]c3ccccc32)CC1	none (no result: APJ agonist, CCR6 antagonist, APJ antag, Beta2AR agonist)
CCCCCCCCCn1c2c(c(=N)c3c1CCC3)CCCC2	APJ agonist 10, APJ antag 41, Beta2AR agonist 80 | APJ ag conf inactive | APJ antag confirm inactive | B2AR ag CP1 inactive | B2AR FAP counter inactive
CCOc1ccc(Nc2nc(NCC3CCCO3)c3ccccc3n2)cc1 (configuration not stated)	APJ agonist 13, EBI2 block 66 | APJ ag conf inactive
CCN(CC)CCNC(=O)c1cc(-c2cccnc2)nc2ccc(S(=O)(=O)N3CCC(C)CC3)cc12	APJ agonist 52 | APJ ag conf inactive | B2AR ag CP1 inactive | B2AR FAP counter inactive
O=C(O)c1ccc(COc2ccc3c4c(c(=O)oc3c2)CCC4)o1	none
O=C(c1cc(COc2c(F)cccc2F)on1)N1CC[C@@H]2CCCC[C@H]2C1	none (no result: APJ agonist, CCR6 antagonist, APJ antag, Beta2AR agonist)
COc1ccc(S(=O)(=O)NNc2nc(C)cc(C)n2)cc1[N+](=O)[O-]	APJ antag 62 | APJ antag confirm 114
COc1ccc2[nH]c3c(c2c1)CCN1C(=O)N([C@@H](C)C(=O)NC2CCN(Cc4ccccc4)CC2)C(=O)[C@]31C	APJ agonist 18 | APJ ag conf inactive
CCOC(=O)C1=C(O)/C(=C/c2ccc(OCC(=O)O)c(OCC)c2)SC1=Nc1ccccc1	none
COc1cc(O)c2c(c1)COC2=O	APJ antag 44 | APJ antag confirm inactive
CN(C)CC1CCC/C(=C/c2ccc(Cl)cc2)C1=O (configuration not stated)	none (no result: APJ agonist, APJ antag)
CCCCNC(=O)C[C@@H]1C[C@@]2(C(=O)OCC)CCCC=C2N(CCC2=CCCCC2)C1=O	none (no result: APJ agonist, CCR6 antagonist, APJ antag, Beta2AR agonist, CXCR6 block)
O=C/C(=C\Nc1ccc(S(=O)(=O)CCO)cc1)c1nc2cc(Cl)ccc2o1	APJ antag 105 | APJ antag confirm inactive
Cc1ccc(CNC(=O)c2ccc(S(=O)(=O)N3CCCC3)cc2)cc1	none (no result: APJ agonist, CCR6 antagonist, APJ antag, Beta2AR agonist)
O=C1Nc2ccccc2C1=Nc1ccc(F)cc1	CCR6 antagonist 68, APJ antag 49 | APJ antag confirm 119
CCOC(=O)/C=C/C(=O)OCC(=O)Nc1ccc(C)cc1	none
COc1ccc(C(CNC(=O)c2ccc(OCc3c(C)noc3C)cc2)N2CCCC2)cc1 (configuration not stated)	none
COc1ccc(CN2C(=O)C(CC(=O)NC3CC3)CC(C(=O)N(C)C)=C2C)cc1 (configuration not stated)	none (no result: APJ agonist, CCR6 antagonist, APJ antag, Beta2AR agonist)
CCN(CC)C(=S)SSC(=S)N(CC)CC	CCR6 antagonist 60, APJ antag 71, CXCR6 block 51 | APJ antag confirm 108
COc1ccc(C2SCC(=O)N2c2nc3ccccc3s2)cc1 (configuration not stated)	APJ antag 44 | APJ antag confirm inactive
COC(=O)C1=C(Cn2cnc3ccccc32)NC(=O)NC1c1cc(C)ccc1C (configuration not stated)	APJ agonist 76, APJ antag 46 | APJ ag conf 62 | APJ antag confirm inactive
CCCCc1cc(O)c(CCCC)c(O)c1	APJ agonist 13 | APJ ag conf inactive
